Screening results from PubChem BioAssay.
The list is not random: actives were taken first. Their share in the collection is about 1.9%.
MT stabilize HCS: stabilizes microtubules in HeLa cells; HeLa tubulin immunostaining HCS, 24 h; share of cells brighter than vehicle mean+2SD; % tubulin-high responders, % at 10 µM; actives 0.83% (n = 200,000); AID 2205;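 active means plate Z-score above 3 for both tubulin-high and condensed-nucleus cell shares, with cell loss under 80%, at 10 µM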;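 further: anti alpha tubulin signal scored within the nucleus-defined area of each cell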
b-catenin transl: beta-catenin nuclear translocation modulation | nuclear translocation activity, % at 5 µM | HeLa beta-catenin nuclear translocation, immunofluorescence imaging | actives 0.3% (n = 190,000);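 active means nuclear translocation activity above 50% at 5 µM, with a well cell count of 50 or more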;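 further: per-cell ratio of nuclear to cytoplasmic median beta-catenin stain intensity; plate controls were DMSO negative control for no effect and GSK-3 inhibitor IX positive control for full effect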
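Assay system: human HeLa cells, native beta-catenin; doses: 5 µM primary, 0.02–20 µM confirmation; incubation: compound treatment 24 h, 37°C, 5% CO2; technique: fluorescence imaging of beta-catenin antibody stain plus DAPI; measure: % activation, nuclear-to-cytoplasmic median beta-catenin signal ratio per cell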
ROMK primary: modulates human ROMK potassium channel activity. P48048. Tet-inducible ROMK, thallium flux fluorescence; actives lie on both sides. B-score at 10 µM. actives 2% (n = 130,000). AID 1918;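 active means signal ratio slope over the read window, or its plate-corrected B-score, at least 3 SD from the plate mean, either direction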;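 further: B-score of the F/F0 ratio slope over 7 to 12 s after thallium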
Target sequence (P48048 whole entry, looked up): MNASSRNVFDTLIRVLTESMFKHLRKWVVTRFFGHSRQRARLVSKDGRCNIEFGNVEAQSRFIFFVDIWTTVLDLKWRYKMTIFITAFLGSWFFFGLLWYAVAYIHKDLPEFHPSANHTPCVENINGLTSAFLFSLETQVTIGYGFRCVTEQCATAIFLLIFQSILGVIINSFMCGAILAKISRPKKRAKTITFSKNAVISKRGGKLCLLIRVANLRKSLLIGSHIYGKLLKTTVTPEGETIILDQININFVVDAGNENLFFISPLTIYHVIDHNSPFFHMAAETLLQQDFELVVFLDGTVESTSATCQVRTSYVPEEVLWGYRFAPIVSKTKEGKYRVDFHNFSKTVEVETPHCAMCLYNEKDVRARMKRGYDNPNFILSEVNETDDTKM
Active calls of the source: *.

For COc1ccc(CCNC(=O)CCNS(=O)(=O)c2cccc(Cl)c2)cc1OC the results were MT stabilize HCS 3, b-catenin transl -3 and ROMK primary 0.97.
For COCCCNC(=O)c1cc2c(=O)n(C)c3ccccc3c2n1C the results were MT stabilize HCS 13*.
O=C(NCc1ccccn1)C1CCN(Cc2cnn(-c3ccccc3)c2-n2cccc2)CC1 was read as MT stabilize HCS 2, b-catenin transl 0 and ROMK primary -0.23.
Screening CCCCN(CC)S(=O)(=O)c1ccc2c(c1)n(C)c(=O)c(=O)n2C returned b-catenin transl 0 and ROMK primary -0.48.
Cc1cc(=O)oc2cc(OCC(=O)N3c4ccccc4CC3C)ccc12 (centres undefined) was read as MT stabilize HCS 51* and b-catenin transl -7.
Screening Cc1nn(-c2ccccc2)nc1-c1nnc(-c2ccc(C(F)(F)F)cc2)o1 returned b-catenin transl -1 and ROMK primary -0.23.
`CCOC(=O)c1c(C)[nH]c(C(=O)OCC(=O)Nc2cc(C)ccc2OC)c1C` gave MT stabilize HCS 4, b-catenin transl -1 and ROMK primary 0.0028.
`O=C(NCCN1C(=O)S/C(=C\c2ccc(OC(F)F)cc2)C1=O)c1cnccn1` gave MT stabilize HCS 34*, b-catenin transl 68* and ROMK primary 0.61.
Screening Cc1nn(Cc2ccccc2)c(Cl)c1C(=O)NCc1ccco1 returned MT stabilize HCS 2, b-catenin transl 0 and ROMK primary -0.17.
`CC[n+]1c(/C=C/c2c[nH]c3ccccc23)ccc2cc(C)ccc21` gave MT stabilize HCS 80* and b-catenin transl 37.
COc1ccc(N(CC(=O)Nc2cccc(N(C)S(C)(=O)=O)c2)S(=O)(=O)c2ccccc2)cc1Cl was read as MT stabilize HCS 5, b-catenin transl -4 and ROMK primary 0.93.
`O=c1c2cc(Cl)ccc2nc(-c2ccc([N+](=O)[O-])cc2)n1O` gave MT stabilize HCS 3, b-catenin transl -3 and ROMK primary 3.5*.
For C=CCOc1cccc(C2c3c(oc4ccc(F)cc4c3=O)C(=O)N2CCCN2CCOCC2)c1 (centres undefined) the results were b-catenin transl -2.
Screening COc1ccc(C(=O)c2ccc(OC)c(N)c2)cc1N returned MT stabilize HCS 34*.
Screening CCc1ccc(/C=N/NC(=O)c2cc(-c3ccncc3)nc3ccccc23)s1 returned MT stabilize HCS 9 and b-catenin transl 66*.
Screening CCOc1ccc(S(=O)(=O)Nc2cccc(OC)c2)cc1 returned MT stabilize HCS 16*.
For c1ccc(-c2ccc(C3=Nn4c(nnc4-c4cc(-c5ccccc5)n[nH]4)SC3)cc2)cc1 the results were MT stabilize HCS 4 and b-catenin transl 0.
Screening CC1=CC(C)(C)N(S(=O)(=O)c2ccc(C)cc2)c2cc(C)ccc21 returned MT stabilize HCS 21* and ROMK primary 1.6.
For O=C(N/N=C/c1c(Cl)cccc1Cl)c1n[nH]c2c1CCCC2 the results were MT stabilize HCS 5 and b-catenin transl 0.
`C=CCn1c(CSCc2ccc(C)cc2)nnc1SCC(=O)NCc1ccccc1` gave MT stabilize HCS 1 and ROMK primary -1.9.
`Fc1cnc(N2CCOCC2)nc1N1CCc2ccccc21` gave MT stabilize HCS 5, b-catenin transl -4 and ROMK primary -2.8*.
Screening CCN1C(=O)c2cccc3c(S(=O)(=O)NCC4CCCO4)ccc1c23 (centres undefined) returned b-catenin transl -1.
S=C(c1ccc(-c2ccc(Br)cc2)o1)N1CCCCC1 was read as MT stabilize HCS 3, b-catenin transl -1 and ROMK primary -0.63.
`O=C(Nc1nc(-c2cc(F)ccc2F)cs1)c1ccccn1` gave MT stabilize HCS 8, b-catenin transl -2 and ROMK primary 1.3*.
For Cc1cc2c3c(c1C)C1(C(=O)N3C(C)(C)CC2C)C(C#N)=C(N)Oc2n[nH]c(C)c21 (centres undefined) the results were MT stabilize HCS 2.
Cc1cc(NC(=O)Cn2c(C)nc3ccccc3c2=O)ccc1Br was read as MT stabilize HCS 4 and ROMK primary -0.033.
Screening O=C(N/N=C/c1ccccn1)c1cc(-c2ccc3ccccc3c2)n[nH]1 returned MT stabilize HCS 11 and b-catenin transl 7.
CCCCCCC(C)NC(=S)Nc1cc(S(=O)(=O)N(C)C)ccc1C (centres undefined) was read as MT stabilize HCS 3, b-catenin transl -2 and ROMK primary -0.097.
O=C(NNC(=O)c1sccc1-n1cccc1)c1ccccc1 was read as MT stabilize HCS 2 and b-catenin transl -1.
Screening COc1ccc(C(=O)Oc2cc(/C=N/NS(=O)(=O)c3ccccc3)ccc2OC)cc1 returned MT stabilize HCS 2, b-catenin transl 0 and ROMK primary -0.064.
CCSc1nnc(NC(=O)c2c(-c3ccccc3Cl)noc2C)s1 was read as MT stabilize HCS 2 and b-catenin transl 1.
